MEKK3 PB1 HTS = modulators (inhibitors or enhancers) of MEK5 binding to human MEKK3 PB1 domain | Q99759 | bead-based flow cytometry, Alexa488-MEK5 binding to MEKK3; actives lie on both sides; 0 = blocked by unlabeled MEK5, 100 = vehicle | binding response (% of control), % at 10 µM | hit rate 1.4% among 290,000 | AID 1529;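 active = binding response more than 3 SD above or below the average of its plate-row segment, actives on both sides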;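 note: Alexa488 bead fluorescence after subtracting the streptavidin-only scavenger bead signal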
MEKK2mut PB1 HTS = signal of MEK5 binding to mutant human MEKK2 PB1 domain; AID 1530; percent response, % at 10 µM; bead flow cytometry, Alexa488-MEK5 binding to MEKK2 mutant; hit rate 0.35% among 290,000; in the data active = percent response above about 24%, passing the limit was not always enough
T cell HTS = modulates CD8 T cell binding to vesicles | 2C CD8+ T cell-vesicle binding, flow cytometry; active compounds read low | response (vesicle binding), % at 7 µM | hit rate 0.068% among 330,000 | AID 2052;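 active = response, share of CD8 T cells binding vesicles, and their 90th percentile fluorescence all below set limits, cut at about 80% in these data, passing the limit was not always enough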;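 note: values below 100% mean blocked vesicle binding to the CD8+ T cells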
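Material: murine 2C transgenic CD8+ T lymphocytes / Also added: QL9-peptide-loaded Drosophila micro-vesicles bearing Ld, ICAM-1 and B7-1 / Schedule: binding step 1.5 h, 37 °C, antibody labelling 20 min, ice / Signal: flow cytometry, PE anti-B7-1 (FL2) versus Alexa647 anti-CD8 (FL8), PFA-fixed / Evaluation: percent CD8+ FL2 mean versus row control / Benchmarks: naked versus QL9-loaded vesicles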
Rce1 inhib = yeast Ras-converting enzyme inhibition; Q03530; yeast membranes, quenched prenylated peptide cleavage fluorescence; calls only; hit rate 0.27% among 290,000; AID 2563;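 active = fall in fluorescence gain of 50% or more versus controls, with final raw signal at or below 3038400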;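 note: plate controls were neutral control wells for no effect and wells lacking membranes for full effect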
Target sequence (Q03530 whole entry, looked up): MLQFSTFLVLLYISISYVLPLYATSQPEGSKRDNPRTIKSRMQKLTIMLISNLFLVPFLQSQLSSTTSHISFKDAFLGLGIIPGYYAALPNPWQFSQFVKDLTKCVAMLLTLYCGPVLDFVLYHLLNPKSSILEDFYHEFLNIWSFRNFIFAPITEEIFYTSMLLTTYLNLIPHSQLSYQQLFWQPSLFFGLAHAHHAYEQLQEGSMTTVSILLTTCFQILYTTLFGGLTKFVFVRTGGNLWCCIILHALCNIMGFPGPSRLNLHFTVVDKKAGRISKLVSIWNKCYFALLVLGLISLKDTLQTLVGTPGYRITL
UCH37 DUB inh = human UCH37 deubiquitinating enzyme inhibition | Q9Y5K5 | purified proteasome/UCH37, Ub-AMC cleavage fluorescence | inhibition, % (test concentration not listed) | hit rate 0.33% among 330,000 | AID 588478;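 active = mean inhibition over replicate wells above about 20%, limit read from the data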;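 note: 0% = compound-free wells with enzyme and 100% = wells lacking proteasome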
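Material: Human UCH37 enzyme supplied as purified proteasome complex | Schedule: 30 min preincubation with enzyme, 25 min cleavage at room temperature | Detection: AMC fluorescence 355/460 nm | Measure: % inhibition of Ub-AMC cleavage fluorescence | Controls: Wells without proteasome as full block, compound-free enzyme plus substrate as uninhibited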
MEKK2 WT-MEK5 = raises or lowers MEK5 binding to wildtype human MEKK2 PB1 domain. Q9Y2U5. bead flow cytometry, Alexa488-MEK5 binding to MEKK2 WT; actives lie on both sides. binding response (% of control), % at 10 µM. hit rate 1.1% among 290,000. AID 1531; in the data active = binding response below about 67% or above about 130%
UCH37 confirm = confirmation of human UCH37 deubiquitinating enzyme inhibitors; shares compounds with UCH37 DUB inh; Proteasome-bound UCH37, Ub-AMC cleavage fluorescence; inhibition, % at 20 µM; hit rate 27% among 480;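 active = average inhibition over replicates above about 50%, so the earlier screening hit is confirmed, limit read from the data; inactive = the rest, counted as false positives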;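 note: based on cleavage rate fitted by regression over a 30 min kinetic read; 0% = proteasome plus Ub-AMC and 100% = Ub-AMC without proteasome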
The depositor's hits bear a star; i = inactive; . = not tested or not shown; [ ] = another dose, or the depositor's remark. This is a sample that favours compounds with a hit; in the whole collection about 2.5% have one here.

SMILES | MEKK3 PB1 HTS | MEKK2mut PB1 HTS | T cell HTS | Rce1 inhib | UCH37 DUB inh | MEKK2 WT-MEK5 | UCH37 confirm
Cn1cc(/C=C/c2cc[n+](C)cc2)c2cc(F)ccc21 | 95 | 1 | 763 | i | 28* | 103 | 34
Cc1ccc(NCC(=O)NN=Cc2ccc(OC(=O)c3ccco3)cc2)cc1 | . | . | . | . | 2 | . | .
Cc1ccc(NC(=O)CCCCCNS(=O)(=O)c2ccc(C)cc2)cc1 | 102 | 0 | 458 | i | 3 | 104 | .
OC1CCN(C(=S)NCCc2ccccc2)CC1 | 104 | 6 | 378 | i | 1 | 105 | .
O=C(O)c1ccc(C=NNC(=O)c2ccc(NS(=O)(=O)c3cccs3)cc2)cc1 | . | . | . | . | 13 | . | .
CCOc1ccc(C2/C(=C(\O)c3cccc(OC)c3)C(=O)C(=O)N2c2cc(C)on2)cc1OC (stereo not given) | 101 | 10 | 206 | i | 49* | 103 | 26
Cc1cccc(C=NNC(=O)c2ccc(Br)cc2)c1 | . | . | . | . | -1 | . | .
CCOC(=O)C1=c2sc(=Cc3cccnc3)c(=O)n2C(N)=C(C(=O)OC)C1c1cccnc1 (stereo not given) | . | . | . | . | 8 | . | .
C#CCOCCOCCOCCNc1nc(N2CCN(C(=O)Cn3cc(CCO)nn3)CC2)nc(N2CCN(C(=O)[C@H]([C@@H](C)O)n3cc(CCCCN)nn3)CC2)n1 | 94 | -3 | . | i | 38* | 100 | 19
CC(C)c1ccc(C=NNC(=O)c2c(Cl)cnn2C)cc1 | . | . | . | . | 2 | . | .
COc1ccc(CN(C)CC2CCCN(CCc3ccccc3C)C2)cc1O (stereo not given) | 102 | 8 | 108 | i | 2 | 115 | .
CC(C=NNC(=O)COc1ccccc1C)=NNC(=O)COc1ccccc1C | . | . | . | . | 2 | . | .
Cc1ccc(N2CC(C(=O)NCCC3=CCCCC3)CC2=O)cc1 (stereo not given) | . | . | 554 | i | 41* | . | 55*
Cc1cccc(-c2n[nH]c(=S)n2N=Cc2ccc(C)o2)c1 | . | . | . | . | 6 | . | .
O=C1C(N2CCOCC2)=C(n2nnc3ccccc32)C(=O)c2ccccc21 | 102 | 3 | 119 | i | 72* | 104 | 88*
CC1(C)OC(c2ccccc2)=C/C(=C/C=Nc2ccccc2)O1 | 111 | -3 | 374 | i | 48* | 109 | -18
O=C(O)c1cccc(NC2=C(Cl)C(=O)c3ccccc3C2=O)c1 | 84 | -4 | . | . | 46* | 90 | 25
O=C(O)c1ccc(S(=O)(=O)/N=C2\C=C(Nc3ccccc3F)C(=O)c3ccccc32)cc1 | 100 | 0 | i | i | 93* | 95 | 99*
COC(=O)C1=C(C(=O)OC)[C@@H]2N(C)c3ccccc3[C@@]23C[C@@H](C(=O)OC)N(C(=O)CC(C)C)C3=N1 | 107 | 7 | i | i | 42* | 93 | 2
CCOC(=O)C1(Cc2ccccc2C)CCCN(C(=O)c2sccc2C)C1 (stereo not given) | 100 | 4 | 251 | . | 5 | 101 | .
Cc1cccc(OCC(=O)Nc2ccc(S(=O)(=O)Nc3ccccn3)cc2)c1 | 103 | 0 | 143 | i | 1 | 103 | .
O=[N+]([O-])c1ccc(O)c(C=NNc2ccc(S(=O)(=O)O)cc2)c1 | . | . | . | . | 25* | . | 15
O=[N+]([O-])c1cccc(C=NNc2ncc(Br)cn2)c1 | . | . | . | . | 6 | . | .
CCOC(=O)c1c(NC(=O)COc2ccccc2)sc2c1CC(C)(C)NC2(C)C | 92 | -1 | 525 | i | -4 | 99 | .
CNCc1cc(Br)c(OCC(=O)Nc2ccccc2OC)c(OC)c1 | 102 | 8 | 317 | i | 4 | 118 | .
SMILES | MEKK3 PB1 HTS | MEKK2mut PB1 HTS | T cell HTS | Rce1 inhib | UCH37 DUB inh | MEKK2 WT-MEK5 | UCH37 confirm
COc1ccccc1-c1coc2cc(O)cc(O)c2c1=O | 97 | 3 | 266 | i | 48* | 99 | -6
COC(=O)/C(N=Nc1cccc(C(F)(F)F)c1)=C(\C)O | 99 | 4 | 220 | i | 43* | 101 | 16
COCCCNC(=O)c1cc(Sc2nnc(C)s2)nc2ccccc12 | 91 | -5 | 430 | i | 0 | 89 | .
O=C(CNC(=O)c1ccco1)NN=Cc1cccs1 | . | . | . | . | 6 | . | .
Clc1ccc(C2=NNC(=NCC3CCCO3)SC2)cc1 (stereo not given) | 96 | 8 | 245 | i | 51* | 100 | 4
Cc1ccc(C(C[N+](=O)[O-])c2c(C)[nH]n(-c3ccccc3)c2=O)cc1 (stereo not given) | 102 | 3 | 197 | i | 53* | 102 | 4
CC1=C(C(=O)OCc2ccccc2)C(c2ccccc2Cl)NC(=O)N1CCCC(=O)O (stereo not given) | 100 | -5 | 236 | i | 41* | 90 | 9
O=C1NN(c2cccc(Br)c2)C(=O)/C1=C/c1ccc(-c2cc([N+](=O)[O-])ccc2O)o1 | 36*[inhibitor] | -15 | 422 | i | 31* | 29*[inhibitor] | 67*
